Source: ChEMBL document CHEMBL1121813, “Dihydrochalcone sweeteners. A study of the atypical temporal phenomena” (1981)

Experiments:
Assay type in all cases: functional
Homo sapiens [1] = species: Homo sapiens; assay: Sour character at a concentration of 251 ppm (mean value)
Summary of the method: (§1)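 Trained human sensory panel (Swartz method) tasted dilute aqueous solutions of the compounds, which had to be ≥95 weight percent pure and free of mutagenicity and toxicity. Taste character is reported as the mean value with 2S_m limits. Data deviating excessively at the 95% confidence level were rejected by the t-value method.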

Homo sapiens [2] = species: Homo sapiens; assay: Percentage of judgments reporting an aftertaste at a concentration of 251 ppm and character thereof
Summary of the method: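 Trained human sensory panel; compounds tasted in aqueous solution. Before panel work, compounds had to be ≥95 weight percent pure (HPLC, proton titration, Karl Fischer) and free of mutagenicity (five Salmonella typhimurium strains, ± microsomal activation) and single oral dose mouse toxicity. Value is the percentage of judgments reporting an aftertaste, with its character recorded as sweet, bitter or bitter-sweet.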

Homo sapiens [3] = species: Homo sapiens; assay: Intensity calculated on a weight basis relative to an 85500 ppm sucrose solution at a concentration of 251 ppm (mean value)
Summary of the method: (§2)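 Trained human panel tasted aqueous solutions of purity-checked (≥95 weight percent) compounds cleared for mutagenicity and mouse oral toxicity. Weight-basis intensity I_w = perceived intensity × (85500 ppm sucrose / compound concentration in ppm). The mean is reported with 2S_m limits; data deviating excessively at 95% confidence were rejected by the t-value method.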

Homo sapiens [4] = species: Homo sapiens; assay: Bitter character at a concentration of 251 ppm (mean value)
Summary of the method: (§3)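 Trained human panel tasted aqueous solutions. Each judge reported whether there was an aftertaste and its character (sweet, bitter or bitter-sweet). The value is the percentage of judgments reporting a bitter aftertaste.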

Homo sapiens [5] = species: Homo sapiens; assay: Experimentally determined perceived intensity of compound at a concentration of 251 ppm (mean value)
Summary of the method: (§4)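 Trained human sensory panel of judges tasted aqueous solutions of the compound. Samples had to be ≥95 weight % pure (HPLC, proton titration, Karl Fischer), non-mutagenic in five Salmonella typhimurium strains with and without microsomal activation, and non-toxic in a single-oral-dose mouse test. Perceived intensity (Ip) was read from time–intensity curves at 4- or 6-s intervals and averaged. Outliers at the 95% level were rejected by t-value. Values reported as mean (2Sm).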

Homo sapiens [6] = species: Homo sapiens; assay: Number of taste judgments per compound
Homo sapiens [7] = species: Homo sapiens; assay: Sweet / Bitter character at a concentration of 251 ppm (mean value); […]
Homo sapiens [8] = species: Homo sapiens; assay: Sweet character at a concentration of 251 ppm (mean value); summary of the method: as §1
Homo sapiens [9] = species: Homo sapiens; assay: Intensity calculated on a molar basis relative to a 0.25 M sucrose solution at a concentration of 251 ppm (mean value)
Summary of the method: (§5)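 Trained human judges tasted aqueous solutions of the test compound; compounds were first required to be ≥95 weight percent pure and free of mutagenicity (five Salmonella typhimurium strains, ± microsomal activation) and of single oral dose mouse toxicity. Molar intensity I_m = perceived intensity × (0.25 M sucrose / compound molar concentration). The mean is reported with 2S_m limits; outliers were rejected at 95% confidence by t-value.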

Homo sapiens [10] = species: Homo sapiens; assay: Salty character at a concentration of 251 ppm (mean value); summary of the method: as §1
Homo sapiens [11] = species: Homo sapiens; assay: Other taste character at a concentration of 251 ppm (mean value); summary of the method: as §1
Homo sapiens [12] = species: Homo sapiens; assay: Intensity calculated on a weight basis relative to an 85500 ppm sucrose solution at a concentration of 210 ppm (mean value); summary of the method: as §2
Homo sapiens [13] = species: Homo sapiens; assay: Sour character at a concentration of 210 ppm (mean value)
Homo sapiens [14] = species: Homo sapiens; assay: Bitter character at a concentration of 210 ppm (mean value); summary of the method: as §3
Homo sapiens [15] = species: Homo sapiens; assay: Other taste character at a concentration of 210 ppm (mean value)
Summary of the method: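 Trained human panel tasted aqueous solutions of each compound. Aftertaste is scored as the percentage of judgments reporting one, with its character coded sweet (s), bitter (b) or bitter-sweet (bs).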

Homo sapiens [16] = species: Homo sapiens; assay: Experimentally determined perceived intensity of compound at a concentration of 210 ppm (mean value); summary of the method: as §4
Homo sapiens [17] = species: Homo sapiens; assay: Sweet / Bitter character at a concentration of 210 ppm (mean value); 0/100
Homo sapiens [18] = species: Homo sapiens; assay: Percentage of judgments reporting an aftertaste at a concentration of 210 ppm and character thereof
Summary of the method: (§6)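 Trained judges tasted aqueous solutions of the compounds, which had to be ≥95 weight percent pure and to have passed mutagenicity and single oral dose toxicity screening. The value is the percentage of panel judgments reporting an aftertaste. Where given, its character is recorded as sweet, bitter or bitter-sweet.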

Homo sapiens [19] = species: Homo sapiens; assay: Sweet character at a concentration of 210 ppm (mean value)
Homo sapiens [20] = species: Homo sapiens; assay: Intensity calculated on a molar basis relative to a 0.25 M sucrose solution at a concentration of 210 ppm (mean value); summary of the method: as §5
Homo sapiens [21] = species: Homo sapiens; assay: Salty character at a concentration of 210 ppm (mean value)
Homo sapiens [22] = species: Homo sapiens; assay: Sweet character at a concentration of 33.4 ppm (mean value)
Homo sapiens [23] = species: Homo sapiens; assay: Intensity calculated on a weight basis relative to an 85500 ppm sucrose solution at a concentration of 33.4 ppm (mean value); summary of the method: as §2
Homo sapiens [24] = species: Homo sapiens; assay: Experimentally determined perceived intensity of compound at a concentration of 33.4 ppm (mean value); summary of the method: as §4
Homo sapiens [25] = species: Homo sapiens; assay: Bitter character at a concentration of 33.4 ppm (mean value); summary of the method: as §3
Homo sapiens [26] = species: Homo sapiens; assay: Sour character at a concentration of 33.4 ppm (mean value)
Homo sapiens [27] = species: Homo sapiens; assay: Sweet / Bitter character at a concentration of 33.4 ppm (mean value); 66/34
Homo sapiens [28] = species: Homo sapiens; assay: Intensity calculated on a molar basis relative to a 0.25 M sucrose solution at a concentration of 33.4 ppm (mean value); summary of the method: as §5
Homo sapiens [29] = species: Homo sapiens; assay: Other taste character at a concentration of 33.4 ppm (mean value); summary of the method: as §1
Homo sapiens [30] = species: Homo sapiens; assay: Percentage of judgments reporting an aftertaste at a concentration of 33.4 ppm and character thereof
Homo sapiens [31] = species: Homo sapiens; assay: Salty character at a concentration of 33.4 ppm (mean value)
Homo sapiens [32] = species: Homo sapiens; assay: Percentage of judgments reporting an aftertaste at a concentration of 251 ppm and character thereof; Bitter; summary of the method: as §6
Homo sapiens [33] = species: Homo sapiens; assay: Sweet / Bitter character at a concentration of 251 ppm (mean value)
Homo sapiens [34] = species: Homo sapiens; assay: Sour character at a concentration of 250 ppm (mean value); summary of the method: as §1
Homo sapiens [35] = species: Homo sapiens; assay: Intensity calculated on a weight basis relative to an 85500 ppm sucrose solution at a concentration of 250 ppm (mean value); summary of the method: as §2
Homo sapiens [36] = species: Homo sapiens; assay: Bitter character at a concentration of 250 ppm (mean value); summary of the method: as §3
Homo sapiens [37] = species: Homo sapiens; assay: Experimentally determined perceived intensity of compound at a concentration of 250 ppm (mean value); summary of the method: as §4
Homo sapiens [38] = species: Homo sapiens; assay: Sweet character at a concentration of 250 ppm (mean value); summary of the method: as §1
Homo sapiens [39] = species: Homo sapiens; assay: Intensity calculated on a molar basis relative to a 0.25 M sucrose solution at a concentration of 250 ppm (mean value); summary of the method: as §5
Homo sapiens [40] = species: Homo sapiens; assay: Salty character at a concentration of 250 ppm (mean value); summary of the method: as §1
Homo sapiens [41] = species: Homo sapiens; assay: Other taste character at a concentration of 250 ppm (mean value); summary of the method: as §1
Homo sapiens [42] = species: Homo sapiens; assay: Percentage of judgments reporting an aftertaste at a concentration of 250 ppm and character thereof; summary of the method: as §6
Homo sapiens [43] = species: Homo sapiens; assay: Sweet / Bitter character at a concentration of 250 ppm (mean value); 0/100

`COc1ccc(CCC(=O)c2c(O)cc(OCCCP(=O)([O-])O)cc2O)cc1O.[K+]` was tested, and the Taste character (Homo sapiens [1]) was 0, the Judgments (Homo sapiens [2]) was 100 and the IW (Homo sapiens [3]) was 280. It also gave a Taste character (Homo sapiens [4]) of 7, an IP (Homo sapiens [5]) of 0.83 and a Judgments (Homo sapiens [6]) of 12. The Taste character (Homo sapiens [7]) was 92, the Taste character (Homo sapiens [8]) was 80 and the IM (Homo sapiens [9]) was 380. The Taste character (Homo sapiens [10]) was 0 and the Taste character (Homo sapiens [11]) was 13.
`COc1ccc(CC/C(=N\O)c2c(O)cc(OCC(=O)[O-])cc2O)cc1O.[Na+]` gave an IW (Homo sapiens [12]) of 110, a Taste character (Homo sapiens [13]) of 26 and a Taste character (Homo sapiens [14]) of 74. The Taste character (Homo sapiens [15]) was 0, the IP (Homo sapiens [16]) was 0.2 and the Taste character (Homo sapiens [17]) was 0. It also gave a Judgments (Homo sapiens [6]) of 12, a Judgments (Homo sapiens [18]) of 0 and a Taste character (Homo sapiens [19]) of 0. For the same compound, the IM (Homo sapiens [20]) was 130 and the Taste character (Homo sapiens [21]) was 0.
In the case of `COc1ccc(C2CC(=O)c3c(O)cccc3O2)cc1O` (stereo not given), the Taste character (Homo sapiens [22]) is reported as 62, the IW (Homo sapiens [23]) is reported as 1700 and the IP (Homo sapiens [24]) is reported as 0.68. The Taste character (Homo sapiens [25]) was 32, the Taste character (Homo sapiens [26]) was 6 and the Judgments (Homo sapiens [6]) was 8. For the same compound, the Taste character (Homo sapiens [27]) was 66, the IM (Homo sapiens [28]) was 1400 and the Taste character (Homo sapiens [29]) was 0. For the same compound, the Judgments (Homo sapiens [30]) was 42 and the Taste character (Homo sapiens [31]) was 0.
With `COc1ccc(C2CC(=O)c3c(O)cc(OCC(=O)[O-])cc3O2)cc1O.[Na+]` (stereo not given) the Taste character (Homo sapiens [1]) was 0, the Judgments (Homo sapiens [32]) was 100 and the IW (Homo sapiens [3]) was 270. The Taste character (Homo sapiens [4]) was 78, the IP (Homo sapiens [5]) was 0.79 and the Judgments (Homo sapiens [6]) was 12. For the same compound, the Taste character (Homo sapiens [33]) was 16, the Taste character (Homo sapiens [8]) was 15 and the IM (Homo sapiens [9]) was 300. The Taste character (Homo sapiens [10]) was 0 and the Taste character (Homo sapiens [11]) was 7.
`O=C(O)CCc1ccc(O)c(O)c1` [DIHYDROCAFFEIC ACID] showed a Taste character (Homo sapiens [34]) of 76, an IW (Homo sapiens [35]) of 250 and a Taste character (Homo sapiens [36]) of 15. For the same compound, the IP (Homo sapiens [37]) was 0.73, the Judgments (Homo sapiens [6]) was 8 and the Taste character (Homo sapiens [38]) was 0. It also gave an IM (Homo sapiens [39]) of 130, a Taste character (Homo sapiens [40]) of 0 and a Taste character (Homo sapiens [41]) of 9. It also gave a Judgments (Homo sapiens [42]) of 50 and a Taste character (Homo sapiens [43]) of 0.
